Results taken from ChEMBL document CHEMBL1144777, “An endophytic fungus from Hypericum perforatum that produces hypericin” (J Nat Prod, 2008).
Calls of active or inactive are those of the source.

Legend:
[1] = tested on: Klebsiella pneumoniae subsp. pneumoniae; assay: Antimicrobial activity against Klebsiella pneumoniae ssp. ozaenae DSM 681 by disk diffusion method; assay type: functional, organism-based
In short: (§1)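 Samples were fungal products from potato dextrose broth cultures, tested alongside authentic standards. Organic extracts of mycelia and broth were dried by rotary evaporation at 30 °C and redissolved in 1 mL HPLC-grade methanol.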

[2] = tested on: Pseudomonas aeruginosa; assay: Antimicrobial activity against Pseudomonas aeruginosa DSM 1128 by disk diffusion method; assay type: functional, organism-based; in short: as §1
[3] = tested on: Escherichia coli; assay: Antimicrobial activity against Escherichia coli DSM 682 by disk diffusion method; assay type: functional, organism-based; in short: as §1
[4] = tested on: Staphylococcus aureus; assay: Antimicrobial activity against Staphylococcus aureus ssp. Aureus DSM 799 by disk diffusion method; assay type: functional; in short: as §1
[5] = tested on: Aspergillus niger; assay: Antimicrobial activity against Aspergillus niger DSM 1988 by disk diffusion method; assay type: functional, organism-based; in short: as §1
[6] = tested on: Salmonella enterica subsp. enterica; assay: Antimicrobial activity against Salmonella enterica ssp. enterica DSM 9898 by disk diffusion method; assay type: functional, organism-based; in short: as §1
[7] = tested on: Candida albicans; assay: Antimicrobial activity against Candida albicans DSM 1386 by disk diffusion method; assay type: functional, organism-based; in short: as §1

Measured: Activity

Cc1cc(O)c2c(=O)c3c(O)cc(O)c4c5c(O)cc(O)c6c(=O)c7c(O)cc(C)c8c1c2c(c34)c(c78)c65
active: all assays above

Cc1cc(O)c2c(c1)C(=O)c1cc(O)cc(O)c1C2=O
active: all assays above
